{
  "source": "ChEMBL document CHEMBL4513216",
  "about": "“Probing the Open Global Health Chemical Diversity Library for Multistage-Active Starting Points for Next-Generation Antimalarials” (ACS Infect Dis, 2020)",
  "data": [
    {"experiment": "Toxicity liver stage against HepG2, at 10uM", "type": "cell-based", "design": "test concentration 10 uM, cell line HepG2-A16-CD81EGFP", "settings": "human, HepG2-A16-CD81EGFP cells; read-out: INHIBITION", "summary_of_the_method": "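Uninfected HepG2-A16-CD81EGFP cells, 3 × 10^3 per well, 1536-well, plated on prespotted compound at 10 μM final, parasite-free screening media added to match infected plates; puromycin 10 μM positive, DMSO 0.5% negative; run in parallel with 48 h PbLuc assay at 37 °C, 5% CO2; viability by CellTiter-Glo luminescence, normalized to controls.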", "units": {"cytotoxicity at 10 µM": "%"}, "values": [
      {"smiles": "Cc1cc(C2CCCN2CCCc2nc3ccccc3o2)on1", "note": "(stereo not given)", "cytotoxicity at 10 µM": -5.58},
      {"smiles": "COCC(=O)Nc1ccc(-c2noc([C@@H]3CCCN3)n2)cn1", "cytotoxicity at 10 µM": -1.16},
      {"smiles": "CC(C)NC(=O)NC[C@H]1OC[C@@H](NCc2ccncc2)[C@@H]1O", "cytotoxicity at 10 µM": -4.07},
      {"smiles": "C[C@@H](NC(=O)c1cccn1C)c1c(-c2ccc(Cl)cc2)noc1C(=O)O", "cytotoxicity at 10 µM": 3},
      {"smiles": "Cn1nnc(NCc2ccc(OCc3ccc(Cl)cc3)cc2)n1", "cytotoxicity at 10 µM": -2.56},
      {"smiles": "CC(C)(C)S(=O)(=O)c1ccc(N2CCN(c3ccccn3)CC2)nn1", "cytotoxicity at 10 µM": -3.3},
      {"smiles": "COCCNC(=O)NCCS(=O)(=O)N1CCN(c2cccc(C)c2)CC1", "cytotoxicity at 10 µM": 4.31},
      {"smiles": "CCOCC(=O)N1CCC2(CC1)CN(Cc1cccnc1)C(=O)CO2", "cytotoxicity at 10 µM": -0.125},
      {"smiles": "O=C(NC1CCC1)C1CCC2(CN(C(=O)c3ccco3)C2)O1", "note": "(stereo not given)", "cytotoxicity at 10 µM": -144},
      {"smiles": "Cc1ccoc1C(=O)N1CCc2ncnc(-c3cnn(C)c3)c2CC1", "cytotoxicity at 10 µM": 16.9},
      {"smiles": "Cn1cc(-c2cnc(N3CCOCC3)nc2)cc1C(=O)N1CCCC1", "cytotoxicity at 10 µM": -10.6},
      {"smiles": "Cc1cccc(C(=O)Oc2cc(=O)n3cccc(C)c3n2)c1", "cytotoxicity at 10 µM": 1.11},
      {"smiles": "COc1cc(CCO)c(OC)c2c1OCO2", "cytotoxicity at 10 µM": -5.6},
      {"smiles": "O=C(NC1CCCC1)c1cc(Sc2ncccn2)ccn1", "cytotoxicity at 10 µM": -12.3},
      {"smiles": "COCCNC(=O)Cn1c(-c2ccco2)cc2cccnc21", "cytotoxicity at 10 µM": -5.09},
      {"smiles": "Nc1nccnc1C1CN(C(=O)COc2cccnc2)CCO1", "note": "(stereo not given)", "cytotoxicity at 10 µM": -1.83},
      {"smiles": "COCCNc1nnc(-c2ccccn2)s1", "cytotoxicity at 10 µM": 6.1},
      {"smiles": "Clc1ccc(CN(CCN2CCOCC2)Cc2cccnc2)c(Cl)c1", "cytotoxicity at 10 µM": -4.25},
      {"smiles": "Cc1cc(C)n(CCCC(=O)N2CCc3ncc(Cl)cc3C2)n1", "cytotoxicity at 10 µM": -25.3},
      {"smiles": "CC(NC(=O)c1cnccn1)c1nnc2ccccn12", "note": "(stereo not given)", "cytotoxicity at 10 µM": 5.1},
      {"smiles": "Cc1cnn(-c2ccc(S(=O)(=O)N(C)CC(F)F)cc2F)c1", "cytotoxicity at 10 µM": 9.75},
      {"smiles": "CC1(C)COCCN1C(=O)CCc1nc(-c2ccc(Cl)cc2)no1", "cytotoxicity at 10 µM": 25.4},
      {"smiles": "CCCc1c(C(=O)N2CCN(c3ncccn3)CC2)cnn1C", "cytotoxicity at 10 µM": 3.38},
      {"smiles": "O=C(CNc1nc(C2CC2)ns1)N1CCc2sccc2C1", "cytotoxicity at 10 µM": 17.3},
      {"smiles": "COc1cc(CO)ccc1OCc1nc(C(C)C)no1", "cytotoxicity at 10 µM": 6.3},
      {"smiles": "Cc1ncncc1C(=O)N1CCCN(Cc2nccn2C(C)C)CC1", "cytotoxicity at 10 µM": 5.79},
      {"smiles": "Cc1ccc(-c2nnn(CCN3C(=O)CCC3=O)n2)cc1", "cytotoxicity at 10 µM": 1.33},
      {"smiles": "CCN(CC(C)C#N)C(=O)CNc1ccc(F)c(C)c1", "note": "(stereo not given)", "cytotoxicity at 10 µM": 17.5},
      {"smiles": "Cc1nnc(NC(=O)N2CCC(N3CCCCC3)CC2)s1", "cytotoxicity at 10 µM": 7.15},
      {"smiles": "CS(=O)(=O)c1cccc(S(=O)(=O)NC(=O)c2cscn2)c1", "cytotoxicity at 10 µM": 1.33},
      {"smiles": "COCCN(CCOC)C(=O)c1ccn(-c2ccccc2Cl)n1", "cytotoxicity at 10 µM": -1.59},
      {"smiles": "CCOC(=O)N(C)C1CCN(Cc2ccsc2)CC1", "cytotoxicity at 10 µM": -0.572},
      {"smiles": "CCc1nnc2n1CCN(C(=O)C(C)Oc1ccc(C#N)cc1)C2", "note": "(stereo not given)", "cytotoxicity at 10 µM": -7.04},
      {"smiles": "CCN(CC)C(=O)CS(=O)(=O)c1cc(OC)c(OC)cc1C", "cytotoxicity at 10 µM": -2.58},
      {"smiles": "CCn1ccnc1CN1CCN(c2ncnc3ccsc23)CC1", "cytotoxicity at 10 µM": 5.39},
      {"smiles": "CC(NC(=O)NCc1cccc(CN2CCCC2)c1)c1nccs1", "note": "(stereo not given)", "cytotoxicity at 10 µM": -7.43},
      {"smiles": "COc1ncccc1CNC(=O)c1c[nH]c(=O)c(Br)c1", "cytotoxicity at 10 µM": -2.62},
      {"smiles": "Cc1noc(-c2cccnc2N2CCOC(C)(c3cnn(C)c3)C2)n1", "note": "(stereo not given)", "cytotoxicity at 10 µM": 4.08},
      {"smiles": "O=C(N1CCN(CCO)CC1)C1(O)Cc2ccccc2C1", "cytotoxicity at 10 µM": -2.92},
      {"smiles": "Cc1nonc1NC(=O)C1SCCc2sccc21", "note": "(stereo not given)", "cytotoxicity at 10 µM": -2.82},
      {"smiles": "CC(C)(C)OC(=O)NCC1CCCCN1Cc1cccc(C(N)=O)c1", "note": "(stereo not given)", "cytotoxicity at 10 µM": -2.27},
      {"smiles": "Cn1nc2c(cc1=O)CN(CC(=O)Nc1nncs1)CC2", "cytotoxicity at 10 µM": -9.55},
      {"smiles": "CC(C)NC(=O)CCNC(=O)Nc1cccc(-c2nccn2C)c1", "cytotoxicity at 10 µM": -1.39},
      {"smiles": "Cc1csc(C2CCCCN2C(=O)Cn2cncn2)n1", "note": "(stereo not given)", "cytotoxicity at 10 µM": -0.0679},
      {"smiles": "Cc1cccn2cc(CN3CCCC(c4noc(C5CC5)n4)C3)nc12", "note": "(stereo not given)", "cytotoxicity at 10 µM": 2.29},
      {"smiles": "CN(Cc1ccco1)C(=O)NCC(c1cccs1)N(C)C", "note": "(stereo not given)", "cytotoxicity at 10 µM": 4.38},
      {"smiles": "CS(=O)(=O)NCC1CCCCN1C(=O)c1ccc(Br)s1", "note": "(stereo not given)", "cytotoxicity at 10 µM": 1.58},
      {"smiles": "CCC1CN(C(=O)c2[nH]nc(C)c2Br)CCO1", "note": "(stereo not given)", "cytotoxicity at 10 µM": -3.22},
      {"smiles": "CC(C)CC(C(=O)N(C)Cc1ncnn1C)N1CCCCC1=O", "note": "(stereo not given)", "cytotoxicity at 10 µM": -0.159},
      {"smiles": "O=c1[nH]nc(CNc2ncc(Br)cn2)[nH]1", "cytotoxicity at 10 µM": -5.12},
      {"smiles": "CC(=O)c1cc(C(=O)NC2(c3ccccc3)CCC2)n(C)c1", "cytotoxicity at 10 µM": -11.7},
      {"smiles": "NC(=O)N1CCCN(C(=O)Nc2cc(-n3cccc3)ccc2F)CC1", "cytotoxicity at 10 µM": -2.09},
      {"smiles": "CCC(C)NC(=O)CS(=O)(=O)Cc1cc(C)ccc1C", "note": "(stereo not given)", "cytotoxicity at 10 µM": -3.06},
      {"smiles": "CC(=O)N(C)Cc1cccc(NC(=O)N(C)Cc2nccs2)c1", "cytotoxicity at 10 µM": -6.77},
      {"smiles": "CN1CC(C(=O)NCCc2ccc(F)c(Br)c2)CC1=O", "note": "(stereo not given)", "cytotoxicity at 10 µM": 3.57}
    ]}
  ]
}
